Ten compounds from ChEMBL document CHEMBL2429802, “Cytotoxic oxepinochromenone and flavonoids from the flower buds of Rosa rugosa” (J Nat Prod, 2013) can be followed below.

As a reminder, the IC50 is the midpoint of a concentration-inhibition curve.

Bounds are passed on as bounds.

Common to all, as to assay type: functional, cell-based
The subject of one test is MCF7. The test can be described thus: Cytotoxicity against human MCF7 cells assessed as growth inhibition after 72 hrs by MTT assay. To be noted: MCF7, 72 h. The gist of the method:
(§1)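 2500 cells per well seeded in MEM medium and incubated 24 h. Medium then replaced with fresh medium containing compound at 100 to 1.5625 μM (six 2-fold dilutions). OD595 read after MTT on control wells at 0 and 72 h and on treated wells at 72 h. IC50 taken as the concentration inhibiting 50% of cell growth. Paclitaxel served as positive control.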
In general terms: Formazan colour is commonly taken as a measure of viable cells.

The subject of the next test is PC-3. As to the kind of experiment: Cytotoxicity against human PC3 cells assessed as growth inhibition after 72 hrs by MTT assay. The settings on record: PC-3, 72 h. In short, it runs like this:
as §1

The nature of test [1]: Cytotoxicity against human SH-SY5Y cells assessed as growth inhibition after 72 hrs by MTT assay. In short, it runs like this:
as §1

The next test has as its system A549. As to the kind of experiment: Cytotoxicity against human A549 cells assessed as growth inhibition after 72 hrs by MTT assay. The settings on record: A549, 72 h. In short, it runs like this: as §1
A further test relates to NB-4. The test can be described thus: Cytotoxicity against human NB4 cells assessed as growth inhibition after 72 hrs by MTT assay. The settings on record: NB-4, 72 h. The gist of the method:
as §1

Consider `COc1c(O)ccc(C/C=C/c2ccc3c(c2)OCO3)c1OC`, for which the IC50 (in the test on MCF7; with PC-3; in test [1]; in the test on A549; with NB-4) was more than 10 µM throughout.

For `COc1cc(/C=C/Cc2ccc(O)c(OC)c2OC)cc2c1OCO2`, the IC50 (with MCF7; in the test on PC-3; in test [1]; with A549; with NB-4) was more than 10 µM throughout.

In the case of `O=C(OC[C@H]1O[C@@H](Oc2c(-c3ccc(O)cc3)oc3cc(O)cc(O)c3c2=O)[C@H](O)[C@@H](O)[C@@H]1O)c1ccc(O)cc1`, the IC50 with MCF7 was 7.3 µM; in the test on PC-3, more than 10 µM; in test [1] it was 8.2 µM; in the test with A549, more than 10 µM; in the test on NB-4, 4.7 µM.

On to `COC(=O)[C@@]1(O)c2c(oc(-c3ccc(O)cc3)cc2=O)OC=C[C@@H]1O`, for which the IC50 was more than 10 µM in the test with MCF7; 6.8 µM in the test with PC-3; more than 10 µM in test [1]; 7.2 µM in the test on A549; more than 10 µM in the test on NB-4.

For the compound `COc1cc2c(=O)cc(-c3ccc(O)c(O)c3)oc2c(C(C)=O)c1OC`, the IC50 with MCF7 is 2.8 µM; with PC-3, 8.4 µM; in test [1] it was 4.3 µM; with A549, 1.2 µM; with NB-4, 3.6 µM.

Take `COc1cc2c(cc1OC)[C@@H](O)[C@H](c1ccc(O)cc1)CO2`: the IC50 (in the test on MCF7; with PC-3; in test [1]; in the test on A549; in the test on NB-4) was more than 10 µM in each case.

`COc1ccc2c(c1CCO)O[C@@H](c1ccc(O)cc1O)CC2`: the IC50 (in the test on MCF7; in the test on PC-3; in test [1]; in the test with A549; with NB-4) was more than 10 µM throughout.

Regarding `CC(=O)O[C@H]1C(=O)[C@@]2(C)[C@H]([C@H](OC(=O)c3ccccc3)[C@]3(O)C[C@H](OC(=O)[C@H](O)[C@@H](NC(=O)c4ccccc4)c4ccccc4)C(C)=C1C3(C)C)[C@]1(OC(C)=O)CO[C@@H]1C[C@@H]2O` [PACLITAXEL], the concentration for half-maximal inhibition (IC50) in test [1] is 0.2 µM.

On to `COc1ccc([C@@H]2COc3cc(OC)c(O)cc3[C@H]2O)cc1`, for which the IC50 (with MCF7; in the test with PC-3; in test [1]; in the test with A549; with NB-4) was more than 10 µM in each case.

With `COC(=O)c1cc(O)cc2oc(-c3ccc(OC)cc3)cc(=O)c12`, the IC50 is 2.3 µM with MCF7; 4.8 µM with PC-3; 2.5 µM in test [1]; 6.7 µM in the test with A549; 2.2 µM with NB-4.
